Results pooled from the literature.
Protocols differ between the studies behind these lines.
Target: Dual specificity mitogen-activated protein kinase kinase 7 (MAP2K7, Homo sapiens, UniProt O14733)
Sequence (O14733 1-419, as in one of the studies): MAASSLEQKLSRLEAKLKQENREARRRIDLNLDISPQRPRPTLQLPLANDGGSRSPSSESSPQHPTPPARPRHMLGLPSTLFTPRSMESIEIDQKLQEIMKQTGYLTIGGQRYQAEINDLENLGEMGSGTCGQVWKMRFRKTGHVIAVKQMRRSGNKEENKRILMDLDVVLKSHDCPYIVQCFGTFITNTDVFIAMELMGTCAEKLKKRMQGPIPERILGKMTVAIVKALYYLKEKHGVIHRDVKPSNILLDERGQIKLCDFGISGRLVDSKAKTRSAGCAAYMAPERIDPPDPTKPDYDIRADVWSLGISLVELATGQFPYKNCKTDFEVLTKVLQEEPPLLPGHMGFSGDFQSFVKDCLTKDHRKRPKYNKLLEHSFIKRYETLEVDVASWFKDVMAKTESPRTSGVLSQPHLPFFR

| Compound | read-out | method | tested at | remaining binding [%] |
| --- | --- | --- | --- | --- |
| CN(C)c1nccc(-c2cnc3ncccn23)n1 | binding | – | 1 µM | 88 |
| Cc1nc(N2CC[C@@H](O)C2)ncc1-c1cc(C(F)(F)F)cc2[nH]ncc12 | binding | competition with immobilised ligand | 1 µM | 64 |
| c1cnn2ncc(-c3ccnc(N4CCC45COC5)n3)c2c1 | binding | – | 1 µM | 72 |
| Cc1nc(Cc2cccc(C(F)(F)F)c2)sc1-c1ccc(C(N)=O)nc1 | cell-free assay | competition with immobilised ligand | 1 µM | 100 |
| FC(F)(F)Oc1cccc(-c2cnc3ccc(-c4ccncc4)nn23)c1 | cell-free assay | competition with immobilised ligand | 5 µM | 96 |
| Cc1c(NC(=O)c2cc(C(N)=O)nc3cc(F)ccc23)c(C(F)(F)F)nn1Cc1ccc(C#N)cc1 | cell-free assay | competition with immobilised ligand | 1 µM | 79 |
| Cc1cnc(Nc2ccc(C(=O)N3CCC(N4CCCC4)CC3)cc2)nc1-c1cc2ccccc2s1 | binding | competition with immobilised ligand | 1 µM | 81 |
| COc1cnc(Nc2cccc(S(N)(=O)=O)c2)nc1N1CCN(c2ccccc2)C(=O)C1 | binding | competition with immobilised ligand | 1 µM | 92 |
| CN(C)c1ncnc(-c2ccc3nc(Nc4cc(CN5CCN(C(=O)CC(F)(F)F)CC5)ccn4)[nH]c3c2)c1Cl | cell-free assay | competition with immobilised ligand | 1 µM | 100 |
| COc1cnc(Nc2cccc(S(N)(=O)=O)c2)nc1N1CCN(c2ccccc2)CC1 | binding | competition with immobilised ligand | 1 µM | 97 |
| C[C@H]1CCN(c2nccc(-c3cnn4ncccc34)n2)C1 | binding | – | 1 µM | 83 |
| COc1ncc2cc3ccccc3nc2c1C#N | cell-free assay | competition with immobilised ligand | 5 µM | 95 |
| O=C(NCC1CCOCC1)c1n[nH]cc1NC(=O)c1c(F)cccc1F | binding | competition with immobilised ligand | 1 µM | 84 |
| CN(c1nccc(-c2cnn3ncccc23)n1)C1CC1 | binding | – | 1 µM | 100 |
| CN(C)CC#Cc1ccc(OCCCc2sc(N3CCc4cccc(C(=O)Nc5nc6ccccc6s5)c4C3)nc2C(=O)O)c(F)c1 | cell-free assay | competition with immobilised ligand | 1 µM | 69 |
| COc1ccnn2ncc(-c3ccnc(N(C)C)n3)c12 | binding | – | 1 µM | 73 |
| O=C(c1ccc(Nc2nccc(-c3cc4ccccc4s3)n2)cc1)N1CCC(N2CCCC2)CC1 | binding | competition with immobilised ligand | 1 µM | 26 |
| CN(C)c1ncc(F)c(-c2cnn3ncccc23)n1 | binding | – | 1 µM | 88 |
| CC1=C(C#N)[C@@H](c2ccc3[nH]nc(C)c3c2)C(C#N)=C(c2ccc(Cl)cc2)N1 | cell-free assay | competition with immobilised ligand | 1 µM | 92.2 |
| O=C(NCCCN1CCOCC1)c1ccc(Nc2ncc(Cl)c(-c3ccc(Cl)s3)n2)cc1 | binding | competition with immobilised ligand | 1 µM | 87 |
